The list is not random: actives were taken first. Their share in the collection is about 1.3%.
S1P3 antagonist – S1P3 receptor antagonists, primary screen, cell-based. 0.27% of 170,000 active. CHO S1P3 NFAT-BLA reporter, FRET fluorescence, antagonist mode. Sphingosine 1-phosphate receptor 3 (Homo sapiens), Q99500. AID 485, 2006. inhibition, % at 4.98 µM;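 active means inhibition above the plate cutoff, the mean inhibition of test wells on that plate plus 3 SD, cut at about 28% in these data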;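 further: cells challenged with S1P at its EC80 of 0.8 µM; blue over green emission ratio from cleaved BLA substrate after 4 h stimulation; 0% = S1P-stimulated wells and 100% = unstimulated DMSO-only wells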
Mdm2 ligase inh – MDM2-luciferase reporter signal enhancers, primary screen, MDM2 E3 ligase inhibitor project, cell-based, luminescence, 1536-well; 0.11% of 210,000 active; cell-based MDM2 ubiquitination luciferase reporter, 2 h; 0 = plate control, 100 = twice control, blank-subtracted; signal enhancement, % at 5 µM; E3 ubiquitin-protein ligase Mdm2 (Homo sapiens), Q00987;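 active means signal enhancement of 30% or more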;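 further: luminescence tracks abundance of the self-degrading MDM2-luciferase fusion protein; higher signal means inhibition of MDM2 E3 ligase activity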
Target sequence (Q00987 whole entry, looked up, the tested form may be a part): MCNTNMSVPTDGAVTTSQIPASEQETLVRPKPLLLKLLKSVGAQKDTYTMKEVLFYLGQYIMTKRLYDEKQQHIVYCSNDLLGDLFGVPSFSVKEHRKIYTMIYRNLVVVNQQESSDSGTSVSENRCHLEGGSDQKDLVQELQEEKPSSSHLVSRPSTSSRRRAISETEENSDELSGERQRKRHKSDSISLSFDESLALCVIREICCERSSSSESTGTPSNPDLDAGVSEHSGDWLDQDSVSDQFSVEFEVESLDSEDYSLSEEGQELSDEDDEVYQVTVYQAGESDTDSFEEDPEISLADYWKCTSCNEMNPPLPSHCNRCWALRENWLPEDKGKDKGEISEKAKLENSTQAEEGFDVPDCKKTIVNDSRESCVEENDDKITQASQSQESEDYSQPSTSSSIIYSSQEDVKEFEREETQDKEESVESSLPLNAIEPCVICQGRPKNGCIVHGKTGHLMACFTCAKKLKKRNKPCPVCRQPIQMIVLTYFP
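Material: Stable MDM2–luciferase fusion reporter cells | Amount: 2000 cells seeded into each well | Dosing: One concentration, 5 µM, with 0.2% DMSO | Incubation: 4 h cell settling then 2 h compound exposure, 37 °C | Measured by: Luciferase luminescence | Read-out basis: % enhancement relative to plate controls after blank subtraction | Benchmarks: Control and blank well means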
S1P4 agonist – S1P4 receptor agonists, primary screen, cell-based | Sphingosine 1-phosphate receptor 4 (Homo sapiens), O95977 | S1P4-expressing cell line, agonist reporter assay | activation, % at 4.98 µM | 0.35% of 220,000 active | AID 1509, 2009; in the data active means activation above about 11%;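 further: 0% = DMSO vehicle and 100% = reference agonist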
Hsp70 act – Hsp70 transcriptional activators, primary screen, cell-based, HeLa, Hsp70 promoter luciferase, luminescence, 10 µM. HeLa Hsp70 promoter luciferase reporter; scaled: vehicle 0, proteasome-inhibitor control 100%. activation, % at 10 µM. 0.04% of 200,000 active. AID 1203, 2008;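 active means activation above the mean across all tested compounds plus 3 SD, cutoff set per campaign, cut at about 5.5% in these data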;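 further: 100% = MG132 at 30 µM as the positive control and 0% = DMSO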
Dynein cargo inh – inhibitors of GR-EGFP nuclear translocation, primary screen, dynein cargo transport inhibitor project, imaging, high-content, 3617.4 mouse cells | 0.47% of 220,000 active | test concentration mostly 20 µM; stimulated with dexamethasone, 1 µM; active compounds read low | AID 1381, 2008 | z-score, hits read low;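 active means plate z-score of nuclear minus cytoplasmic receptor signal below a set negative limit, without overly bright fluorescence or cell loss, cut at about -3.5 in these data, passing the limit was not always enough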;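 further: z-score of nuclear minus cytoplasmic ring GR-EGFP intensity difference per well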
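Medium: Induction medium lacking tetracycline, stripped serum | Probe or stimulus: 1.0 µM final dexamethasone stimulus | Schedule: 48 h induction, then 1 h compound, then 30 min agonist, 37 °C | Signal: Automated 10x imaging of fixed Hoechst-stained cells | Evaluation: Per-cell GR-EGFP intensity, nucleus versus surrounding cytoplasmic ring, well-averaged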
S1P4 antagonist – S1P4 receptor antagonists, primary screen, cell-based. 0.26% of 220,000 active. S1P4-expressing cells, antagonist mode, reporter read-out. inhibition, % at 4.98 µM. Sphingosine 1-phosphate receptor 4 (Homo sapiens), O95977. AID 1510, 2009; in the data active means inhibition above about 29%;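 further: 0% = wells stimulated with agonist and 100% = vehicle wells without agonist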
Dynein inh conf – dynein cargo transport inhibitors, GR-EGFP translocation, confirmation, imaging, high-content imaging, GR-EGFP cells. 3617.4 GR-EGFP nuclear translocation imaging, dexamethasone-induced. calls only at 20 µM. 69% of 1,000 active. shares compounds with Dynein cargo inh;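 active means inhibition of receptor movement into the nucleus at or above a set limit in both runs, with normal cell brightness and cell count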;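 further: dexamethasone at 1 µM final in well for 30 min; nuclear minus cytoplasmic GR-EGFP mean intensity difference in channel 2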
The depositor's hits bear a star; i = inactive; ? = inconclusive; / = not tested or not shown; + = active, no number.

SMILES	S1P3 antagonist	Mdm2 ligase inh	S1P4 agonist	Hsp70 act	Dynein cargo inh	S1P4 antagonist	Dynein inh conf
O=C(CN(c1cccc(C(F)(F)F)c1)S(=O)(=O)c1ccc(Cl)c([N+](=O)[O-])c1)NCc1ccccc1Cl	0.0	-5.5	1.1	-0.4	-3.69*	-1.6	i
O=C(NC1CCCCC1)N(Cc1cc2cc3c(cc2[nH]c1=O)OCCO3)C1CCCCC1	/	-9.9	-0.3	-0.2	0.369	-16.1	/
CC(C)CCn1c(=O)c2ccccc2n2c(CCl)nnc12	-3.4	-15.6	0.3	-0.2	-4.48*	-6.5	+
O=C(c1ccc2c(Cl)c3c(nc2c1)CCCC3)N1CCC(N2CCCCC2)CC1	-4.6	/	0.3	-0.1	-3.12	-9.8	/
Cc1cc(C)c2c(=O)n(CC(=O)N3CCC(N4CCCCC4)CC3)sc2n1	-11.6	-0.8	2.2	-0.2	-4.17*	-12.7	i
O=C(/C=C/c1cccc([N+](=O)[O-])c1)NC(=S)Nc1ccccc1C(=O)O	-1.6	-9.6	-0.6	0.1	-3.51*	3.9	+
O=C(Nc1ccc(Br)cc1)C1OCCc2ccccc21 (stereo not given)	10.1	/	-0.6	/	-0.677	7.4	/
CCCNC(=O)c1nnsc1S(=O)(=O)c1ccc(Cl)cc1	-1.6	-28.1	-3.0	-0.1	-4.2*	63.9*	+
N#CC1(C#N)COC23CCCCC2C1(C#N)C(=N)O3 (stereo not given)	/	-7.6	-0.6	-0.1	-2.89	-1.6	/
COc1ccc(N2C(=O)CC(Sc3ncn[nH]3)C2=O)c(OC)c1 (stereo not given)	19.1	-15.9	-1.0	0.2	-3.95*	1.8	+
CC1CC(=O)NN1C(=O)c1ccccc1 (stereo not given)	-8.5	-4.8	1.5	/	-0.052	-4.0	/
O=C1c2cccc3cccc(c23)C(=O)N1Cc1cccnc1	-4.0	-9.0	0.2	/	-0.133	0.1	/
CN1CCCN(C(=O)CC2(CC(=O)O)CCCCC2)CC1	6.8	/	-0.2	/	-0.00275	7.3	/
CCn1c(CSc2n[nH]c(N)n2)nc2cc(C(=O)O)ccc21	-22.7	-20.6	-4.1	1.6	1.56	2.8	/
Cc1ccc(C(=O)/C=C\C(=O)c2ccc(C)cc2)cc1	7.6	-0.2	-0.4	-0.1	-7.16*	13.4	+
CCCCNc1c2c3c(cccc3n(C)c1=O)C(=O)c1ccccc1-2	/	12.2	2.2	-0.4	-5.14*	17.6	+
CCOc1ccccc1N1C(=O)CC(Sc2n[nH]c(-c3ccccc3)n2)C1=O (stereo not given)	-8.2	-6.2	-0.3	-0.3	-4.12*	6.9	+
N#C/C(=C\c1ccccc1)C(=O)N(c1ccccn1)C1CCCCC1	4.4	-4.2	1.5	-0.3	-3.93*	-10.9	i
CCCNC(=O)Cn1sc2nc(C)cc(C)c2c1=O	-1.9	/	1.1	/	-4.78*	-8.2	i
CCOC(=O)/C(=C\c1cccc(O)c1)c1nc2sc(C)c(C)c2c(=O)[nH]1	0.7	5.2	-1.5	0.0	-4.44*	15.0	+
COC(=O)C(=C/C(C)=C/c1cccnc1)C(=O)OC	3.3	1.1	0.9	-0.1	-5.94*	7.3	+
CCOC(=O)C(=Cc1ccc(-n2ccnc2)cc1)C(=O)OCC	0.1	3.9	-1.6	1.8	-5.59*	3.4	+
Cc1ccc(-n2c(=O)c(C#N)cc3c(=O)n4ccccc4nc32)cc1	-19.9	-5.9	2.0	-0.1	-0.418	-9.8	/
Cc1cccc(N(Cc2ccccc2)C(=O)CCl)c1	-6.3	-19.4	-1.3	-0.3	-5.68*	3.7	+
CCc1sc(C(C2C(=O)CC(C)(C)CC2=O)C2C(=O)CC(C)(C)CC2=O)cc1[N+](=O)[O-]	1.7	-17.1	0.6	-0.2	-5.2*	-3.3	i
SMILES	S1P3 antagonist	Mdm2 ligase inh	S1P4 agonist	Hsp70 act	Dynein cargo inh	S1P4 antagonist	Dynein inh conf
O=C1NN(c2ccc(F)cc2)C(=O)/C1=C\C=C\c1ccco1	-4.0	-5.1	0.2	-0.3	-1.16	-17.0	/
Cc1cc(N2CCCC2)c(F)cc1/C=C\[N+](=O)[O-]	6.6	-25.5	1.3	-0.4	-3.87	5.7	+
Cc1ccsc1/C=N/NC(=O)c1ccc(-n2cccc2)cc1	-7.5	-0.1	3.0	0.1	0.855	-3.9	/
Cc1ccc(C)c(CSC2=NCCN2C(=O)c2cccs2)c1	-15.4	-11.3	1.9	0.1	1.12	-4.1	/
CCOC(=O)c1c(-c2ccc(C)cc2)csc1NC(=O)/C(C#N)=C/c1ccc(O)c(OC)c1	-7.2	-2.3	8.9	-0.2	-9.98	-22.2	i
CSc1ccccc1Nc1ncnc(N)n1	-10.7	-20.0	0.9	/	0.706	16.8	/
COCCN1Cc2cccc(C(=O)NCCCN3CCCC3=O)c2C1=O	-0.5	-5.8	0.4	/	-0.737	12.2	/
CCC1Oc2ccc(C)cc2N(CC(=O)N(Cc2cccnc2)Cc2ccc(C)o2)C1=O (stereo not given)	10.7	5.8	-1.8	-0.3	-3.7*	-3.6	?
CCN(CC)CCCNC(=S)N(Cc1cccnc1)Cc1cc2cc(C)ccc2[nH]c1=O	-9.0	-6.2	-1.0	/	0.426	10.4	/
COC(=O)C1=C(N)Oc2cc(C)[nH]c(=O)c2C1c1ccccc1OC (stereo not given)	-8.3	-10.4	-0.1	/	-1.19	-9.0	/
CCOc1ccc(-c2nc(-c3ccncc3)no2)cc1OCC	-3.3	-5.0	0.4	-0.1	-0.942	-13.9	/
CC(=O)N1N=C(c2ccccc2OC(=O)/C=C/c2ccccc2)CC1c1ccccc1 (stereo not given)	-2.1	/	0.1	/	0.138	3.3	/
CC(CNS(=O)(=O)c1ccccc1)(c1ccccc1)N1CCCCC1 (stereo not given)	0.1	-10.0	0.1	/	0.0674	-6.8	/
O=C(CN(c1cccc(C(F)(F)F)c1)S(=O)(=O)c1ccc(Cl)c([N+](=O)[O-])c1)NCc1ccccc1	-5.8	-2.5	0.5	-0.4	-5.54*	21.4	+
Cc1ccc(CN2CCNC(=O)C2CC(=O)N(C)C(C2CC2)C2CC2)o1 (stereo not given)	-15.9	-16.5	1.2	0.3	0.0304	-6.1	/
CC(C)=CCN1CCN(Cc2c(C)nn(C)c2Cl)CC1CCO (stereo not given)	-23.4	-6.0	0.8	-0.1	-0.937	-16.9	/

Bioassay records (PubChem)
